Measurements published in ChEMBL document CHEMBL1140300, “Synthesis and pharmacological characterization of exo-2-(2'-chloro-5-pyridinyl)-7-(endo and exo)-aminobicyclo[2.2.1]heptanes as novel epibatidine analogues” (J Med Chem, 2005).

Assays:
[1] = biological target: Neuronal acetylcholine receptor; alpha4/beta2 (Rattus norvegicus, UniProt P09483+P12390); test: Displacement of [3H]epibatidine from alpha4beta2 nAChR in rat cerebral cortex; assay type: tissue-based
[2] = biological target: Neuronal acetylcholine receptor subunit alpha-7 (Homo sapiens, UniProt P36544); test: Displacement of [125]iodoMLA from alpha-7 nAChR
Sequence of Neuronal acetylcholine receptor subunit alpha-7 (P36544 whole entry): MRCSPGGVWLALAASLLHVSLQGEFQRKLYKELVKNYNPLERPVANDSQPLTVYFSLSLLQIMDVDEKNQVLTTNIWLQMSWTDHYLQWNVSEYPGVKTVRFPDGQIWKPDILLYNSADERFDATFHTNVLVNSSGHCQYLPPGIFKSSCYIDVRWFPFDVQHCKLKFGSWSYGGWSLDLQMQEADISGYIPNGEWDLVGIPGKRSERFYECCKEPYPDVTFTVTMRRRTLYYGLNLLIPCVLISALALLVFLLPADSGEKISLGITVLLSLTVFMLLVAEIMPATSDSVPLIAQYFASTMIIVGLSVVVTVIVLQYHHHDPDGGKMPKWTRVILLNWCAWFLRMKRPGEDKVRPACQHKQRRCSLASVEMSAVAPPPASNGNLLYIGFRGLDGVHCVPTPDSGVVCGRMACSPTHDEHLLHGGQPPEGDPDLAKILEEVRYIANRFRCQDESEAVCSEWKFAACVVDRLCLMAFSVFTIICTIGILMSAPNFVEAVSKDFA

[3] = system: Mus musculus; test: Activity in sc dosed mouse by hypothermia test; assay type: functional
Outline: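 Rectal temperature in mice via thermistor probe inserted 24 mm, read just before and at several times after sc injection of saline or test compound. Change from pretreatment value per mouse. Ambient 21–24 °C. ED50 with 95% confidence limits by unweighted least-squares linear regression.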

[4] = system: Mus musculus; test: Antinociceptive activity in sc dosed mouse by tail-flick method; assay type: functional
Outline: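 Mouse tail-flick (D'Amour–Smith): tail exposed to heat lamp, latency to flick recorded. Control latency (2–4 s) taken per mouse before treatment, test latency after sc dosing. Response as %MPE = [(test – control)/(maximum latency – control) × 100]. ED50 with 95% confidence limits by unweighted least-squares linear regression.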

[5] = system: Mus musculus; test: Antinociceptive activity in sc dosed mouse by hotplate method; assay type: functional
Outline: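 Mouse hot-plate at 55.0 °C, animal in 10 cm glass cylinder. Two control latencies ≥10 min apart (normal 8–12 s). End point is jumping or paw licking. Tested 5 min after sc injection across a dose range. Response as %MPE = [(test – control)/(maximum latency – control) × 100]. ED50 with 95% confidence limits by unweighted least-squares linear regression.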

[6] = system: Mus musculus; test: Effect on locomotor activity in sc dosed mouse; assay type: functional
Outline: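 Spontaneous activity: mice placed in individual photocell cages (28 × 16.5 cm) 5 min after sc dosing of 0.9% saline or test compound. Beam interruptions (two banks of eight cells) counted over the next 10 min.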

Sequence of Neuronal acetylcholine receptor; alpha4/beta2 (P09483 whole entry): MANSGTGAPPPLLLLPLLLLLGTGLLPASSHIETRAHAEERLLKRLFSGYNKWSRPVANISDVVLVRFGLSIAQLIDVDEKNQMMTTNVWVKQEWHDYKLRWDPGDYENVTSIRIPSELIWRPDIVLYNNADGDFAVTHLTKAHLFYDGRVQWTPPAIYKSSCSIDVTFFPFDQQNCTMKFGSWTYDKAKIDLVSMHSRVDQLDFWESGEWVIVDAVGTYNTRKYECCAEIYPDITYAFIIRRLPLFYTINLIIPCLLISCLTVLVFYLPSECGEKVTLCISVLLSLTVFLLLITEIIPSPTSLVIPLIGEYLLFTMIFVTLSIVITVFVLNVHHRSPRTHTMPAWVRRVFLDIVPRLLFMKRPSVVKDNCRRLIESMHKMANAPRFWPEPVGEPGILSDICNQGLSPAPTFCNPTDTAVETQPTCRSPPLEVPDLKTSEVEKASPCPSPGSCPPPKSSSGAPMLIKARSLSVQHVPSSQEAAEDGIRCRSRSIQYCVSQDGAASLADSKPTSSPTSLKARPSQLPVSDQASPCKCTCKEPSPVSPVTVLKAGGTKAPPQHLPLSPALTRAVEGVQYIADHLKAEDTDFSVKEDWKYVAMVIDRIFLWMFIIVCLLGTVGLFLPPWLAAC
Sequence of Neuronal acetylcholine receptor; alpha4/beta2 (P12390 whole entry): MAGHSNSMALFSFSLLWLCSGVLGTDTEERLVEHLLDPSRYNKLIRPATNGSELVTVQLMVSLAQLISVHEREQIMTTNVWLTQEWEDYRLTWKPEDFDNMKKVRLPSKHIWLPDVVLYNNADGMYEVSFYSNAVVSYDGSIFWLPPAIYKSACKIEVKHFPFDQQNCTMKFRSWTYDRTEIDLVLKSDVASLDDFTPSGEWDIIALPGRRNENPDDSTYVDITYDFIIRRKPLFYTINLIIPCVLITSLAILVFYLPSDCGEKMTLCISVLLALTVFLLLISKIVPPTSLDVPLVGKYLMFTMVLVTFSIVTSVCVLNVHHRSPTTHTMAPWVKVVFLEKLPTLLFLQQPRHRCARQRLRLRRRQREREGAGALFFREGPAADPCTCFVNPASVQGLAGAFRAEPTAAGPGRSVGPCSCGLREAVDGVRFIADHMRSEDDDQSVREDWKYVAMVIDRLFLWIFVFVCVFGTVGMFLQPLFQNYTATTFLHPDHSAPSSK

SMILES	Ki [1] [nM]	Ki [2] [nM]	ED50 [3] [mg/kg]	ED50 [4] [mg/kg]	ED50 [5] [mg/kg]	ED50 [6] [mg/kg]
Clc1ccc([C@H]2CC3CCC2[C@@H]3NCc2ccccc2)cn1 (relative stereo)	> 1000	> 200				
Cl.Cl.Cl.N[C@H]1C2CCC1[C@@H](c1ccc(Cl)nc1)C2 (relative stereo)	8.2	> 700	3.4	4.5	2.9	
Clc1ccc([C@H]2CC3CCC2[C@H]3NCc2ccccc2)cn1 (relative stereo)	> 1000	> 700				
Cl.N[C@@H]1C2CCC1[C@@H](c1ccc(Cl)nc1)C2 (relative stereo)	10.9	> 700	2.3	4.5	4.4	1.1
Cl.Clc1ccc([C@H]2CC3CCC2N3)cn1 (some centres undefined) [EPIBATIDINE HYDROCHLORIDE]		198	0.004	0.006	0.004	0.001
CN1CCC[C@H]1c1cccnc1.Cl [NICOTINE HYDROCHLORIDE]			1	1.3	0.65	0.5
